Among the data in ChEMBL document CHEMBL3804806, “Synthesis of (Z)-1-(1,3-diphenyl-1H-pyrazol-4-yl)-3-(phenylamino)prop-2-en-1-one derivatives as potential anticancer and apoptosis inducing agents” (Eur J Med Chem, 2016) are IC50 values, retold here.

The subject of one assay is HaCaT. In words: Antiproliferative activity against human HaCaT cells after 48 hrs by MTT assay. In kind it is cell-based. Summed up:
(§1)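 Cells seeded at 3,000-5,000/well by doubling time and grown 24 h (37 °C, 5% CO2). HT-29/U87MG kept in DMEM + 10% FBS; A549/PC-3/HaCaT in RPMI-1640 + 10% FBS. Compounds for 48 h, then MTT 4 h, formazan dissolved in DMSO, A570 minus A630. % inhibition vs DMSO-treated cells; IC50 by probit. Three independent experiments in quadruplicate; mean ± SD.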
In general terms: Tetrazolium assays rely on reduction of a dye to a coloured formazan, in cell work by metabolically active cells.

Assay [1] is described as follows: Antiproliferative activity against human PC3 cells after 48 hrs by MTT assay. It is filed as functional, cell-based. The settings on record: PC-3, 48 h. Summed up:
as §1

The next assay deals with A549. Nature of the assay: Antiproliferative activity against human A549 cells after 48 hrs by MTT assay. In kind it is functional, cell-based. The settings on record: A549, 48 h. Summed up:
as §1

The nature of assay [2]: Antiproliferative activity against human U87MG cells after 48 hrs by MTT assay. It is filed as functional, cell-based, U-87MG ATCC. The settings on record: U-87 MG. Summed up: as §1
In the next assay the test system is HT-29. Nature of the assay: Antiproliferative activity against human HT-29 cells after 48 hrs by MTT assay. The note with it: HT-29, 48 h. It is filed as functional, cell-based. Summed up: as §1

One may read the IC50 as the concentration that inhibits the measured activity by half.

A value given as a limit tells only on which side of the number the result lay.

In the case of `O=C(/C=C\Nc1ccc(F)cc1)c1cn(-c2ccccc2)nc1-c1ccccc1`, the IC50 is 34.2 µM in the assay on HaCaT; 7.98 µM in assay [1]; 4.67 µM with A549; 10.2 µM in assay [2]; 6.87 µM with HT-29.
On the same counts, the results for `COc1cc(N/C=C\C(=O)c2cn(-c3ccccc3)nc2-c2ccc(F)cc2)cc(OC)c1OC` are 32.8 µM, 4.89 µM, 9.35 µM, 12.6 µM and 7.77 µM.
On the same counts, the results for `COc1cc(-c2nn(-c3ccccc3)cc2C(=O)/C=C\Nc2ccc(O)cc2)cc(OC)c1OC` are 17.6 µM, 4.6 µM, 3.16 µM, 1.8 µM and 2.5 µM.
On the same counts, the results for `COc1ccc(-c2nn(-c3ccccc3)cc2C(=O)/C=C\Nc2ccc(F)cc2)cc1` are 8.91 µM, 5.73 µM, 3.98 µM, 8.91 µM and 7.65 µM.
On to `O=C(/C=C\Nc1ccc(O)cc1)c1cn(-c2ccccc2)nc1-c1ccccc1`, for which the IC50 in the assay on HaCaT amounted to 44.6 µM; in assay [1] it was 3.6 µM; in the assay on A549 it was 3.21 µM; in assay [2] it was 4.29 µM; in the assay on HT-29, 5 µM.
For `COc1ccc(-c2nn(-c3ccccc3)cc2C(=O)/C=C\Nc2ccc(Cl)cc2)cc1`, in that order: 20.9 µM, 3.89 µM, 2.97 µM, 8.86 µM and 4.76 µM.
On the same counts, the results for `COc1cc(N/C=C\C(=O)c2cn(-c3ccccc3)nc2-c2cc(OC)c(OC)c(OC)c2)cc(OC)c1OC` are 20.9 µM, 14.1 µM, 7.98 µM, 5.1 µM and 8.4 µM.
For `COc1ccc(-c2nn(-c3ccccc3)cc2C(=O)/C=C\Nc2ccc(C(F)(F)F)cc2)cc1`, the IC50 was > 50 µM in the assay with HaCaT; > 50 µM in assay [1]; > 50 µM in the assay with A549; > 50 µM in assay [2]; 9.87 µM in the assay with HT-29.
With `O=C(/C=C\Nc1ccc(Cl)cc1)c1cn(-c2ccccc2)nc1-c1ccc(F)cc1`, the IC50 in the assay on HaCaT amounted to 21.3 µM; in assay [1] it was 3.8 µM; in the assay on A549, 6.7 µM; in assay [2], 8.9 µM; with HT-29, 4.6 µM.
On the same counts, the results for `O=C(/C=C\Nc1ccc(C(F)(F)F)cc1)c1cn(-c2ccccc2)nc1-c1ccc(F)cc1` are > 50 µM, > 50 µM, > 50 µM, > 50 µM and > 50 µM.
Consider `COc1ccc(N/C=C\C(=O)c2cn(-c3ccccc3)nc2-c2ccc(F)cc2)cc1`, for which the IC50 in the assay on HaCaT is 19.6 µM; in assay [1], 4.6 µM; in the assay on A549 it was 8.9 µM; in assay [2], 2.5 µM; with HT-29, 3.2 µM.
On the same counts, the results for `O=C(/C=C\Nc1ccc(C(F)(F)F)cc1)c1cn(-c2ccccc2)nc1-c1ccc(Cl)cc1` are > 50 µM, > 50 µM, > 50 µM, > 50 µM and > 50 µM.
Turning to `COc1cc(N/C=C\C(=O)c2cn(-c3ccccc3)nc2-c2ccccc2)cc(OC)c1OC`, the IC50 in the assay on HaCaT is 36.2 µM; in assay [1], 5.93 µM; in the assay with A549, 6.34 µM; in assay [2], 2.35 µM; in the assay on HT-29, 9.8 µM.
Regarding `O=c1[nH]cc(F)c(=O)[nH]1` [FLUOROURACIL], the IC50 in the assay on HaCaT stood at 16.1 µM; in assay [1], 2.76 µM; with A549, 3.98 µM; in assay [2], 3.65 µM; in the assay on HT-29, 2.8 µM.
For `O=C(/C=C\Nc1ccc(F)cc1)c1cn(-c2ccccc2)nc1-c1ccc(Cl)cc1`, in that order: > 50 µM, > 50 µM, > 50 µM, 17.9 µM and > 50 µM.
For `COc1cc(-c2nn(-c3ccccc3)cc2C(=O)/C=C\Nc2ccc(C(F)(F)F)cc2)cc(OC)c1OC`, in that order: > 50 µM, > 50 µM, > 50 µM, > 50 µM and > 50 µM.
With `COc1cc(-c2nn(-c3ccccc3)cc2C(=O)/C=C\Nc2ccc(Cl)cc2)cc(OC)c1OC`, the IC50 in the assay with HaCaT was 30.2 µM; in assay [1], 11.2 µM; with A549 it was 8.67 µM; in assay [2], 3.21 µM; in the assay with HT-29, 7.68 µM.
For `COc1ccc(N/C=C\C(=O)c2cn(-c3ccccc3)nc2-c2ccc(OC)cc2)cc1`, the IC50 in the assay with HaCaT is > 50 µM; in assay [1], 13.4 µM; in the assay on A549, 6.78 µM; in assay [2] it was > 50 µM; in the assay with HT-29, 8.76 µM.
Regarding `COc1ccc(-c2nn(-c3ccccc3)cc2C(=O)/C=C\Nc2cc(OC)c(OC)c(OC)c2)cc1`, the IC50 with HaCaT is > 50 µM; in assay [1], 18.9 µM; in the assay on A549, 11.2 µM; in assay [2] it was > 50 µM; with HT-29, 14.6 µM.
With `COc1ccc(N/C=C\C(=O)c2cn(-c3ccccc3)nc2-c2cc(OC)c(OC)c(OC)c2)cc1`, the IC50 with HaCaT was > 50 µM; in assay [1] it was 9.6 µM; in the assay on A549, 4.78 µM; in assay [2], 12.8 µM; with HT-29, 5.78 µM.
In the case of `O=C(/C=C\Nc1ccc(Cl)cc1)c1cn(-c2ccccc2)nc1-c1ccc(Cl)cc1`, the IC50 in the assay on HaCaT was 23.4 µM; in assay [1], 3.89 µM; in the assay on A549, 3.67 µM; in assay [2], 13.1 µM; with HT-29, 4.65 µM.
Consider `COc1ccc(N/C=C\C(=O)c2cn(-c3ccccc3)nc2-c2ccc(Cl)cc2)cc1`, for which the IC50 in the assay with HaCaT came to 30.8 µM; in assay [1] it was 10.7 µM; with A549, 6.46 µM; in assay [2] it was 6.89 µM; in the assay with HT-29 it was 8.93 µM.
Take `COc1cc(N/C=C\C(=O)c2cn(-c3ccccc3)nc2-c2ccc(Cl)cc2)cc(OC)c1OC`: the IC50 is 46.6 µM in the assay on HaCaT; 9.98 µM in assay [1]; 5.64 µM with A549; 17.8 µM in assay [2]; 12.7 µM in the assay with HT-29.
As for `O=C(/C=C\Nc1ccc(C(F)(F)F)cc1)c1cn(-c2ccccc2)nc1-c1ccccc1`, the IC50 (in the assay with HaCaT; in assay [1]; in the assay with A549; in assay [2]; with HT-29) was > 50 µM throughout.
Turning to `COc1cc(-c2nn(-c3ccccc3)cc2C(=O)/C=C\Nc2ccc(F)cc2)cc(OC)c1OC`, the IC50 in the assay with HaCaT turned out to be 25.7 µM; in assay [1], 7.7 µM; with A549, 15.6 µM; in assay [2] it was 4.78 µM; in the assay on HT-29, 12.5 µM.
Take `O=C(/C=C\Nc1ccc(F)cc1)c1cn(-c2ccccc2)nc1-c1ccc(F)cc1`: the IC50 in the assay on HaCaT was > 50 µM; in assay [1], 7.9 µM; with A549 it was 5.78 µM; in assay [2], 18.2 µM; with HT-29 it was 6.5 µM.
For `COc1ccc(N/C=C\C(=O)c2cn(-c3ccccc3)nc2-c2ccccc2)cc1`, in that order: > 50 µM, 6.4 µM, 3.25 µM, > 50 µM and 1.56 µM.
On the same counts, the results for `O=C(/C=C\Nc1ccc(Cl)cc1)c1cn(-c2ccccc2)nc1-c1ccccc1` are 28.4 µM, 5.2 µM, 14.1 µM, 11.4 µM and 3.61 µM.
